Assay [1] deals with T1, Sterol regulatory element-binding protein 1 (Homo sapiens) (UniProt P36956).
T1 sequence (whole entry): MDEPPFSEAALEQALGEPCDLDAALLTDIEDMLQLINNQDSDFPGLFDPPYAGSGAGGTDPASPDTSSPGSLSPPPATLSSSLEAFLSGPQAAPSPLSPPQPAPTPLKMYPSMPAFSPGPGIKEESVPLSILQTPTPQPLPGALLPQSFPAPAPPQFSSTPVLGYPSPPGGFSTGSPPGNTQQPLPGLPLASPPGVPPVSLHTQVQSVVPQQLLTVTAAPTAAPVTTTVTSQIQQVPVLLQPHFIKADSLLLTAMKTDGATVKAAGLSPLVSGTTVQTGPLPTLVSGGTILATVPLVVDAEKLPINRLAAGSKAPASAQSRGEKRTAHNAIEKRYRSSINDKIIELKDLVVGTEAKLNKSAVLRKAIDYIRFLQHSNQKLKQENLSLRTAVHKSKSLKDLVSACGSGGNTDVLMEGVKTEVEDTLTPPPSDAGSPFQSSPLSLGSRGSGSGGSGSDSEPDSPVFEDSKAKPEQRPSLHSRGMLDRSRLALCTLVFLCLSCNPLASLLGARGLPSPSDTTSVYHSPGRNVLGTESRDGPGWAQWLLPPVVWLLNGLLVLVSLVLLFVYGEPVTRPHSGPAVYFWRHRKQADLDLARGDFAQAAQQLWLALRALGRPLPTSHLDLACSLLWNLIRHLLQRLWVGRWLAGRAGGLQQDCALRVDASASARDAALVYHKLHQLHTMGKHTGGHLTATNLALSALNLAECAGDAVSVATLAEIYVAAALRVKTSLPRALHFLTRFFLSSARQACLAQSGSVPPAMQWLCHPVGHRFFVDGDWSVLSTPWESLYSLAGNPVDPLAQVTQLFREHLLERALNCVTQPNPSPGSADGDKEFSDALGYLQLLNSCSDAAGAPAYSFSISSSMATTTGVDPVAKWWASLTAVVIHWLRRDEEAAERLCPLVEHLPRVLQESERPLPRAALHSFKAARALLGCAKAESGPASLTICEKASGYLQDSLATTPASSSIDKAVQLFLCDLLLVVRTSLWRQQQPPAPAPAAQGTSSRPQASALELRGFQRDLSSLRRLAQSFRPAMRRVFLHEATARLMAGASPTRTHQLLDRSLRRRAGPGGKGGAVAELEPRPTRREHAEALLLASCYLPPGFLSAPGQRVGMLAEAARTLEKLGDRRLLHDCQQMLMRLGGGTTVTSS
The experiment in a line: Induction of SREBP degradation in human HepG2 cells at 10 uM preincubated with cycloheximide for 1 hr followed by compound additon by Western blot analysis. It counts as cell-based. A digest of the protocol:
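HepG2 cells pretreated 1 h with cycloheximide at […]. Medium then switched to cycloheximide plus vehicle or compound at […] for varying times. SREBP decay rate followed by Western blot of lysates.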

Assay [2] concerns HepG2. The experiment in a line: Cytotoxicity against human HepG2 cells assessed as reduction in cell viability at 10 uM after 24 hrs by CCK8 assay. It counts as functional. In general terms: Formazan colour is commonly taken as a measure of viable cells.
The target in assay [3] is T1, Sterol regulatory element-binding protein 1 (Homo sapiens). The experiment in a line: Induction of SREBP degradation in human HepG2 cells at 10 uM preincubated with MG-132 for 1 hr followed by compound additon and measured after 4 hrs by Western blot analysis. The format is cell-based. A digest of the protocol: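 HepG2 cells pretreated 1 h with MG-132 at […]. Medium then switched to MG-132 plus vehicle or compound at […] for 4 h. SREBPs detected in lysates by Western blot.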
For orientation: Immunoblotting shows a protein as a band on a membrane.

Assay [4] has as its system Mus musculus. The experiment in a line: Hypolipidemic activity in high fat diet-induced C57BL/6J mouse assessed as reduction in serum TG level at 170 to 340 mg/kg, po administered daily for 6 weeks. The format is functional, organism-based. The following applies: dose 170-340 mg/kg. A digest of the protocol: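 Male C57BL/6J mice, six weeks old, fed a 45%-fat diet (HFD) for 15 weeks; chow-fed mice served as controls. Obese mice were randomized to vehicle (0.1% w/v CMC-Na) or 170 or 340 mg/kg, gavaged daily for 6 weeks while diet continued. Body weight, food intake, organ weights, serum lipids, tissue histology (H&E, Oil red O), liver SREBP blots and liver qPCR followed.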

Each structure is given as a SMILES string. Activity calls are given as the source filed them. The rule behind the calls is not given here.

Regarding `COc1ccc2c(c1OCC1CCCCC1)CN1CCc3cc4c(cc3C1C2)OCO4` (centres undefined), the outcome in assay [1] and in assay [4] was Active. Besides, in assay [2], the Activity is 93%. Also, the outcome in assay [3] was inactive.

The values are drawn from ChEMBL document CHEMBL4837214, “Design, synthesis, and biological evaluation of novel tetrahydroprotoberberine derivatives to reduce SREBPs expression for the treatment of hyperlipidemia” (Eur J Med Chem, 2021).
